The source made the active and inactive calls.
Tests used:
[1] = biological target: T1, Histone acetyltransferase RTT109 (Saccharomyces cerevisiae (strain ATCC 204508 / S288c) (Baker's yeast)) (UniProt Q07794); test: Inhibition of Vps75-stimulated recombinant Saccharomyces cerevisiae histone acetyltransferase Rtt109 assessed as H3K56 acetylated product at […] after 45 mins by Slot bolt inhibiton assay
T1 sequence (whole entry): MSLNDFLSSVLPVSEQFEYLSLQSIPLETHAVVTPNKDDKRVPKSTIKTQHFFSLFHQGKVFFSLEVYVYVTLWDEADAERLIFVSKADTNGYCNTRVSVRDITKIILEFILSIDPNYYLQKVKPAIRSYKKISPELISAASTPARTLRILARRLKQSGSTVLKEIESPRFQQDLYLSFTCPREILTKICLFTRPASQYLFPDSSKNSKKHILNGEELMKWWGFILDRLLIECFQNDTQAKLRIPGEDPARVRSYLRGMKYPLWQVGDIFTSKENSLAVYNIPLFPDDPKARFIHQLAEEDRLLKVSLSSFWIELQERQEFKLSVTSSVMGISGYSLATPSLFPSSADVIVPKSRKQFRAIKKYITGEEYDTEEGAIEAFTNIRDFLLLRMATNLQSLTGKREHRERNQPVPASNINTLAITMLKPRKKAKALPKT

[2] = biological target: T1, Histone acetyltransferase RTT109 (Saccharomyces cerevisiae (strain ATCC 204508 / S288c) (Baker's yeast)); test: Inhibition of Vps75-stimulated recombinant Saccharomyces cerevisiae histone acetyltransferase Rtt109 assessed as H3K27 acetylated product at […] after 45 mins by Slot bolt inhibiton assay
[3] = Fluorescence quenching assessed as fluorescence signal reduction at 10 uM after 10 mins; type: physicochemical
Summary of the method: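 CPM (20 μM final) and CoA (5 μM final) reacted to completion in assay buffer (stable plateau, usually ~5 min); adduct solution added to wells preplated with compound; shaken 5 min, equilibrated 5 min at room temperature; fluorescence intensity read as percent signal reduction versus DMSO controls. Flagged as quencher at >20% signal reduction at 10 μM final compound.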

[4] = Fluorescence quenching in HTS buffer assessed as fluorescence signal reduction at 10 uM after 10 mins; type: physicochemical
[5] = Fluorescence quenching in HTS buffer with […] CoA assessed as fluorescence signal reduction at 10 uM after 10 mins; type: physicochemical
[6] = Fluorescence quenching in HTS buffer with 20 uM 7-diethylamino-3-(4'-maleimidyl-phenyl)-4-methylcoumarin assessed as fluorescence signal reduction at 10 uM after 10 mins; type: physicochemical

SMILES | Activity [1] | Activity [2] | Activity [3] | Activity [4] | Activity [5] | Activity [6]
O=S(=O)(Nc1cc(Sc2ccccc2)c(O)c2ccccc12)c1ccccc1 | Active | Active | Not Active | Not Active | Not Active | Not Active
[O-][Cl+3]([O-])([O-])[O-].c1ccc(C[n+]2sc(N(c3ccccc3)c3ccccc3)nc2-c2ccccc2)cc1 | Active | Active | Not Active | Not Active | Not Active | Not Active
CSc1nsc(SC2=CS(=O)(=O)c3ccccc32)n1 | Active | Active | Not Active | Not Active | Not Active | Not Active
Cc1ccc(S(=O)(=O)C[n+]2sc(N(c3ccccc3)c3ccccc3)nc2-c2ccccc2)cc1 | inactive | inactive |  |  |  | 
Cc1ccc(-c2nc(N(c3ccccc3)c3ccccc3)s[n+]2CS(=O)(=O)c2ccccc2)cc1.[O-][Cl+3]([O-])([O-])[O-] | inactive | inactive | Not Active | Not Active | Not Active | Not Active
O=C(O)c1ccc(S(=O)(=O)Nc2cc(Br)c(O)c3ccccc23)cc1 | Active | Active | Not Active | Not Active | Not Active | Not Active
O=[N+]([O-])c1cc(Br)c2nsnc2c1Sc1nnnn1C1CCCCC1 | Active | Active | Not Active | Not Active | Not Active | Not Active
CCOc1ccc(Nc2nc(-c3ccc(C)cc3)[n+](Cc3ccc([N+](=O)[O-])cc3)s2)cc1.[Br-] | Active | Active | Not Active | Not Active | Not Active | Not Active
O=C1C=CC(=O)N1c1ccc(Cl)cc1 | Active | Active | Not Active | Not Active | Not Active | Not Active
Cc1ccc(S(=O)(=O)C2=CS(=O)(=O)c3ccccc32)cc1 | Active | Active | Not Active | Not Active | Not Active | Not Active
[Br-].c1ccc(Nc2nc(-c3ccccc3)[n+](-c3ccccc3)s2)cc1 | Active | Active | Not Active | Not Active | Not Active | Not Active
CC(C)c1ccc(S(=O)(=O)Nc2ccc(O)c(Br)c2)cc1 | inactive | inactive | Not Active | Not Active | Not Active | Not Active
Cc1cc(C)c(S(=O)(=O)Nc2cc(Br)c(O)c3ccccc23)c(C)c1 | Active | Active | Not Active | Not Active | Not Active | Not Active
c1ccc(C[n+]2sc(Nc3ccccc3)nc2-c2ccccc2)cc1 | Active | Active |  |  |  | 
Cc1nnc(SC2CC(=O)N(c3ccc(Br)cc3)C2=O)s1 (stereo unspecified) | Active | Active | Not Active | Not Active | Not Active | Not Active
O=S(=O)(Nc1ccc(O)c(Br)c1)c1ccc(Cl)cc1 | inactive | inactive | Not Active | Not Active | Not Active | Not Active

Other lines, results leading:

Activity [1] | Activity [2] | Activity [3] | Activity [4] | Activity [5] | Activity [6] | SMILES
Active | Active | Not Active | Not Active | Not Active | Not Active | O=C1CC(Sc2nnc(-c3ccccc3)[nH]2)C(=O)N1c1ccc(Oc2ccccc2)cc1 (stereo unspecified)
Active | Active | Not Active | Not Active | Not Active | Not Active | COc1ccc(Nc2nc(-c3ccc(C)cc3)[n+](Cc3ccccc3)s2)cc1.[Cl-]
Active | Active |  |  |  |  | O=[N+]([O-])c1ccc(Sc2cccc(Cl)c2)c2nonc12
Active | Active | Not Active | Not Active | Not Active | Not Active | CC(C)c1ccc(S(=O)(=O)Nc2cc(Sc3nc[nH]n3)c(O)c3ccccc23)cc1
Active | Active | Not Active | Not Active | Not Active | Not Active | O=C1CC(Sc2nnnn2-c2ccccc2)C(=O)N1c1ccc([N+](=O)[O-])cc1 (stereo unspecified)
Active | Active | Not Active | Not Active | Not Active | Not Active | Cc1occc1-c1nnc(SC2=CS(=O)(=O)c3ccccc32)o1
Active | Active | Not Active | Not Active | Not Active | Not Active | O=S(=O)(C[n+]1sc(Nc2ccc(Cl)cc2Cl)nc1-c1ccccc1)c1ccccc1.[Cl-]
Active | Active | Not Active | Not Active | Not Active | Not Active | Cc1ccc(-c2nc(Nc3ccccc3)s[n+]2CS(=O)(=O)c2ccccc2)cc1.[Cl-]
Active | Active | Not Active | Not Active | Not Active | Not Active | COc1ccc(N2C(=O)CC(Sc3nnc(-c4ccccc4)o3)C2=O)cc1 (stereo unspecified)
Active | Active | Not Active | Not Active | Not Active | Not Active | COc1cc(-c2nnc(SC3=CS(=O)(=O)c4ccccc43)o2)cc(OC)c1OC
Active | Active | Not Active | Not Active | Not Active | Not Active | O=c1[nH]c(Sc2c([N+](=O)[O-])cc(Br)c3nsnc23)nc2ccccc12
Active | Active | Not Active | Not Active | Not Active | Not Active | COc1ccc(-c2nc(N)s[n+]2-c2ccccc2)cc1.[Cl-]
Active | Active | Not Active | Not Active | Not Active | Not Active | Cc1ccc(-c2nnc(SC3CC(=O)N(c4ccc5ccccc5c4)C3=O)[nH]2)cc1 (stereo unspecified)
Active | Active | Not Active | Not Active | Not Active | Not Active | O=C1CC(Sc2nnc(-c3ccccc3O)o2)C(=O)N1c1ccccc1 (stereo unspecified)
Active | Active | Not Active | Not Active | Not Active | Not Active | CCC(=O)OCCNc1cc(Sc2nnc(-c3ccccc3)s2)c2nonc2c1[N+](=O)[O-]
Active | Active | Not Active | Not Active | Not Active | Not Active | Cn1c(Sc2ccc([N+](=O)[O-])c3nonc23)nnc1-c1ccccc1
Active | Active | Not Active | Not Active | Not Active | Not Active | Cc1ccc(-c2nnc(SC3CC(=O)N(c4ccc(Oc5ccccc5)cc4)C3=O)[nH]2)cc1 (stereo unspecified)

Source: ChEMBL document CHEMBL3414544, “PAINS in the assay: chemical mechanisms of assay interference and promiscuous enzymatic inhibition observed during a sulfhydryl-scavenging HTS” (J Med Chem, 2015)
